# Assay outcomes as filed in PubChem BioAssay.
# WT yeast gro inh – growth inhibition of WT yeast, mitochondrial fusion screen; mitochondrial fusion phenotypic screen, WT strain; inhibition, % at 10 µM; 190,000 tested, 2.1% active; AID 1362; in the data active means inhibition above about 58%; tested in S. cerevisiae
# ROMK mod – modulates human ROMK potassium channel activity; P48048; Tet-inducible ROMK, thallium flux fluorescence; actives lie on both sides; B-score at 10 µM; 130,000 tested, 2% active; AID 1918;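 active means signal ratio slope over the read window, or its plate-corrected B-score, at least 3 SD from the plate mean, either direction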;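 further: B-score of the F/F0 ratio slope over 7 to 12 s after thallium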
# Target sequence (P48048 whole entry, looked up): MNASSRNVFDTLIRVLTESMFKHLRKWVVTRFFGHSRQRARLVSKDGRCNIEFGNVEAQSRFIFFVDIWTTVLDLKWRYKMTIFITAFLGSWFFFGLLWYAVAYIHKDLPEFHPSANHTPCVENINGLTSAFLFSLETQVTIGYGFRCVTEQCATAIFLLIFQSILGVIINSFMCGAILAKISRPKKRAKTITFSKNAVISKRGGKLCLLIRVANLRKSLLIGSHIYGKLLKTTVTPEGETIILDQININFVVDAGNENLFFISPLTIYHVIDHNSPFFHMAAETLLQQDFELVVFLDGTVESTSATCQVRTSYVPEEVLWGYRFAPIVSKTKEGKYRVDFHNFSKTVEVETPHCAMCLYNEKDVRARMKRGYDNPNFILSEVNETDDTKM
# RBBP9 inhibitor – blocks human serine hydrolase RBBP9; recombinant RBBP9, FP-Rh probe fluorescence polarization; inhibition, % at 7.94 µM; 220,000 tested, 0.2% active; AID 1515;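 active means inhibition above the campaign mean of all tested compounds plus 3 SD, cut at about 14% in these data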;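 further: plate controls were DMSO wells with RBBP9 for no effect and wells lacking RBBP9 protein for full effect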
# Target sequence (O75884 whole entry, looked up): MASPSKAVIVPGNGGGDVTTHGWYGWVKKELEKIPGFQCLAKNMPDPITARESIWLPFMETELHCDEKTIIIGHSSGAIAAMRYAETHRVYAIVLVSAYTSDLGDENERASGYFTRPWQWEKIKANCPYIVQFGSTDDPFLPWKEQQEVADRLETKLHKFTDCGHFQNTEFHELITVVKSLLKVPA
#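 System: RBBP9 protein | Quantity: 2.5 µM RBBP9 dispensing solution, before mixing | Reagent: FP-Rh probe, 375 nM dispensing solution | Timing: Enzyme-compound preincubation 30 min, then probe labeling 45 min, 25 °C | Measured by: Fluorescence polarization | Read-out: % inhibition | Replication: One well per compound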
# 14-3-3 Bad PPI – disrupts binding of bovine 14-3-3 zeta to phospho-Bad peptide; P63103; TR-FRET 14-3-3zeta/Dy647-pBad peptide displacement, 1 h; inhibition, % at 21.7 µM; 220,000 tested, 0.71% active;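 active means inhibition above about 70%, limit read from the data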;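 further: 0% = full 14-3-3 plus peptide FRET controls and 100% = background without 14-3-3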
# NCF1 inh – blocks human p47phox regulatory protein of NADPH oxidases | inhibition, % at 24.7 µM | P14598 | p47phox/p22phox peptide binding, fluorescence polarization, 2 h | 220,000 tested, 0.53% active;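 active means inhibition above about 30%, limit read from the data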;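 further: 0% = p47phox with labelled peptide and 100% = labelled peptide alone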
# Cl transport mod – modulates chloride dependent transport by human KCC2. Q9H2X9. KCC2 cells, thallium flux FluoZin-2 fluorescence. B-score of Tl+ flux slope (higher = more flux/activation; lower = inhibition) at 10 µM. 190,000 tested, 2.2% active;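 active means thallium flux slope and its plate-corrected score both differing from the plate sample mean at a set confidence after two filtering rounds, in either direction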;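 further: slope of fluorescence scaled to starting intensity during 10 to 20 s after thallium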
# KCC2 sec1 – KCC2 (human) modulation, secondary assay; shares compounds with Cl transport mod; HEK293-KCC2, thallium flux, FluoZin2 fluorescence; stronger effect = higher value; normalised thallium flux (F/F0 slope) at 10 µM; 3,700 tested, 15% active; AID 1713;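 active means thallium flux slope above the same plate's solvent-only control mean plus 3 SD; inconclusive means the two replicate wells disagree; inactive means no significant difference from solvent-only control wells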
# KCC2 bumet counter – bumetanide-insensitive thallium flux in KCC2 cells with ouabain, counter-screen; shares compounds with Cl transport mod; HEK293-KCC2 + bumetanide/ouabain, thallium flux FluoZin2; stronger effect = higher value; normalized thallium flux at 10 µM; 3,700 tested, 49% active; AID 1714;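 active means thallium entry rate above the same plate's blocked-transporter control wells by more than 3 SD; inconclusive means the two repeat wells disagree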;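 further: raw slope of fluorescence over initial fluorescence between 10 and 20 s after thallium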
# KCC2 sec2 – KCC2 (human) modulation, second secondary assay. shares compounds with Cl transport mod. 3,700 tested, 23% active. HEK293-KCC2, thallium flux FluoZin2 fluorescence; actives lie on both sides; F/F0 rise rate, 10–20 s post-thallium. normalized thallium flux at 10 µM;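 active means thallium flux slope more than 3 SD above or below the plate's solvent-only control mean, mostly below; inconclusive means the two repeat wells disagreed; inactive means no significant shift from solvent-only controls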;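 further: raw slope with 0.1% DMSO as baseline and bumetanide as block control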
# HEK293 Tl flux – acts in parental HEK cells, KCC2 counter-screen. shares compounds with Cl transport mod. HEK293 parental cells, thallium flux FluoZin2, ouabain; baseline-ratio fluorescence slope, 10–20 s after thallium. thallium flux rate (normalised fluorescence) at 10 µM. 3,700 tested, 46% active;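 active means thallium flux rate significantly above the same plate's solvent-only control wells, beyond their mean plus 3 SD; inconclusive means the two replicate wells gave conflicting results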
# KCC2 ouabain – KCC2 (human) modulation, ouabain retest. AID 1717. shares compounds with Cl transport mod. HEK293-KCC2, thallium flux FluoZin2 fluorescence; bidirectional: low = inhibitor, high = activator. raw Tl+ flux slope (below DMSO = inhibition, above = activation) at 10 µM. 3,700 tested, 48% active;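 active means thallium flux slope beyond 3 SD from same-plate DMSO control mean in most replicates, usually higher, sometimes lower; inconclusive means repeat tests gave conflicting results; inactive means no significant difference from controls in most replicates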;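 further: slope of initial-normalized fluorescence between seconds 10 and 20 after thallium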
# HEK counter2 – acts in parental HEK cells, second KCC2 counter-screen | 3,700 tested, 33% active | thallium flux slope at 10 µM | shares compounds with Cl transport mod | HEK293 parental, thallium flux FluoZin-2 fluorescence slope;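 active means thallium flux slope above the same plate's solvent-control mean plus 3 SD in both duplicate wells; inconclusive means duplicate wells that disagreed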;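 further: run without ouabain in cells lacking the KCC2 cotransporter; slope of fluorescence scaled to its starting value between 10 and 20 s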
# Numbers without * were called inactive; ? = inconclusive; · = no result shown. A selection: hits, their analogues and other compounds. The true share with any hit is near 5.8%.
SMILES,WT yeast gro inh,ROMK mod,RBBP9 inhibitor,14-3-3 Bad PPI,NCF1 inh,Cl transport mod,KCC2 sec1,KCC2 bumet counter,KCC2 sec2,HEK293 Tl flux,KCC2 ouabain,HEK counter2
CCCCCc1c(O)nc(SCCN2CCOCC2)[nH]c1=O,-8,1.1,5,-6,1,-0.23,·,·,·,·,·,·
Cc1ccc2nc(N/C(=N/S(=O)(=O)c3cccs3)c3ccccc3Cl)sc2c1,1,-1.1,0,-2,-3,6.4*,0.0073,0.023*,0.032,0.022*,?,0.017*
Cc1ccc(NC(=O)ON=C2CCCC2)cc1,9,0.11,-1,19,0,0.28,·,·,·,·,·,·
O=C1c2oc3ccccc3c(=O)c2C(c2ccc(O)cc2)N1c1nccs1 (stereo unspecified),-1,-0.044,-5,1,-23,0.23,·,·,·,·,·,·
CN(Cc1ccc(Cl)s1)C(=O)CCl,-31,0.1,8,-5,-1,0.33,·,·,·,·,·,·
FC(F)Sc1ccc(NC(=S)NC2CCCCC2)cc1,41,-1.3,-8,-11,-4,0.74,·,·,·,·,·,·
Cc1cc(OCCn2ccnc2)ccc1C(C)C,25,0.3,-4,17,11,0.78,·,·,·,·,·,·
O=c1nc(/C=C/c2cccn2-c2ccc([N+](=O)[O-])cc2)cc(C(F)(F)F)[nH]1,18,0.27,-3,12,-5,-1.4,·,·,·,·,·,·
O=C(OCC(=O)N1CCc2ccccc2C1)c1ccc(N2CCOCC2)c([N+](=O)[O-])c1,-3,·,-4,3,-6,-4.3*,0.0056,0.005,0.022*,0.0072,?,0.011
C=C(C)Cn1c(CCCNC(=O)CC)nc2ccccc21,-5,·,-7,-3,-16,-5*,0.0085,0.0065,0.033,0.0079,0.023,0.011
Cc1ccc2nc(CSc3nc(C)cc(C)c3C#N)[nH]c2c1,45,-0.045,-9,-12,-10,5.9*,0.017,0.0035,0.025*,0.0061*,0.014,0.0094
CCN(Cc1cc(=O)[nH]c2ccccc12)C(=O)c1ccc(C)cc1,·,·,-8,3,-5,1.1,·,·,·,·,·,·
Cc1sc(NC(=S)NC(=O)C(C)(C)C)c(C(N)=O)c1C,1,·,-3,3,-18,·,·,·,·,·,·,·
S=C(Nc1ccc2nc(-c3ccccn3)c(-c3ccccn3)nc2c1)N1CCCCC1,1,0.51,-5,-19,2,0.61,·,·,·,·,·,·
CCCCN(CC)CCCNC(=O)C1CCN(c2ncnc3c2sc2cccc(F)c23)CC1,-12,·,0,3,0,-3.1,·,·,·,·,·,·
O=C(NNC1=Nc2ccccc2SC1)c1ccc(Cl)cc1,·,-2.4,-12,-10,-13,5.5*,0.018,0.011*,0.031,0.0097*,0.018,?
C=CCNC(=O)c1sccc1Oc1ccc(F)cc1[N+](=O)[O-],-27,-0.52,5,-5,6,-0.6,·,·,·,·,·,·
CN(CC(=O)N1CCN(Cc2ccccc2)CC1)S(=O)(=O)c1cccc2nsnc12,1,-0.017,2,1,-6,-3.2*,0.0065,0.0044,0.02*,0.0069,0.013*,0.01
O=C(c1ccc(N2CCCCCC2)c([N+](=O)[O-])c1)N1CCc2ccccc21,15,-0.031,1,-5,-14,-6.7*,0.015,?,0.023*,0.0071,0.012,0.0094
CCCn1c(SCC(N)=O)nc2c(c1=O)C1(CCCC1)Cc1ccccc1-2,-17,-1.9,-1,-1,-4,·,0.013*,0.031*,0.036,0.017*,?,0.012*
CS(=O)(=O)N(CC(=O)N1CCN(c2ccccc2)CC1)c1cccc(Br)c1,0,0.091,1,23,35*,·,0.0063,0.005,0.023*,0.0076,0.015*,0.01
Cc1sc2ncnc(SCC(=O)NC(=O)c3cccn3C)c2c1C,12,0.14,-11,19,-30,59*,0.039*,0.13*,0.045*,0.072*,0.072*,0.029*
CCC1=NN2C(=N)/C(=C\c3cccn3-c3ccc(Br)cc3)C(=O)N=C2S1,23,1.1,-3,79*,43*,11*,0.0075,0.022*,0.033,0.019*,0.025*,0.014*
CCOC(=O)Cc1csc(NC(=S)NC(=O)c2cc(OC)c(OC)c(OC)c2)n1,·,·,0,4,3,6.9*,0.016,0.016*,0.03,0.0098*,0.019,0.011
CCOC(=O)Nc1ccc(NS(=O)(=O)c2ccc(C)cc2)cc1,-3,·,-4,-13,-2,·,·,·,·,·,·,·
SMILES,WT yeast gro inh,ROMK mod,RBBP9 inhibitor,14-3-3 Bad PPI,NCF1 inh,Cl transport mod,KCC2 sec1,KCC2 bumet counter,KCC2 sec2,HEK293 Tl flux,KCC2 ouabain,HEK counter2
COc1ccc(S(=O)(=O)N(C)CC(=O)N2CCN(Cc3ccccc3)CC2)cc1C,7,·,1,-13,10,-4.1*,0.011,0.006,0.026*,0.0039,0.015*,0.012
O=c1nccc(SCc2ccc(Cl)cc2Cl)[nH]1,·,·,-2,-1,-5,-0.51,·,·,·,·,·,·
Cc1c(O)ccc2c(CN(C)Cc3ccccc3)cc(=O)oc12,·,·,-8,3,-3,-6.6*,0.0074,0.0057,0.034,?,0.015*,0.011
O=C(O)/C(=C\c1ccc(Br)cc1)c1ccc(S(=O)(=O)N2CCCCC2)s1,3,·,-10,8,-8,-6.9*,0.0076,0.0068,0.033,0.0041,0.012*,0.011
CCOc1ccc2c(c1)nc(SCC(=O)c1ccc(Br)s1)n2C,13,·,-6,41,-6,·,·,·,·,·,·,·
O=C(CSCc1cccc(Br)c1)NC1CC1,9,·,-4,14,-5,0.9,·,·,·,·,·,·
O=C(NCc1cccnc1)c1ccc(COc2ccc(Cl)cc2Cl)o1,20,-0.13,-2,-10,-28,-4.4*,0.0098,0.0072,0.029*,0.0036,0.015*,0.011
COC(=O)C(C(=O)OC)c1ccccc1[N+](=O)[O-],2,0.048,-6,-2,-8,0.0079,·,·,·,·,·,·
